Drawing on ChEMBL document CHEMBL3351625, “Ethyl 2-(benzylidene)-7-methyl-3-oxo-2,3-dihydro-5H-thiazolo[3,2-a]pyrimidine-6-carboxylate analogues as a new scaffold for protein kinase casein kinase 2 inhibitor” (Bioorg Med Chem, 2014), this text covers Activity for 3 compounds.

The source made the active and inactive calls. The rule behind the calls is not given here.

Assay [1] concerns the target T1, Mitogen-activated protein kinase 12 (Homo sapiens) (UniProt P53778).
T1 sequence (whole entry): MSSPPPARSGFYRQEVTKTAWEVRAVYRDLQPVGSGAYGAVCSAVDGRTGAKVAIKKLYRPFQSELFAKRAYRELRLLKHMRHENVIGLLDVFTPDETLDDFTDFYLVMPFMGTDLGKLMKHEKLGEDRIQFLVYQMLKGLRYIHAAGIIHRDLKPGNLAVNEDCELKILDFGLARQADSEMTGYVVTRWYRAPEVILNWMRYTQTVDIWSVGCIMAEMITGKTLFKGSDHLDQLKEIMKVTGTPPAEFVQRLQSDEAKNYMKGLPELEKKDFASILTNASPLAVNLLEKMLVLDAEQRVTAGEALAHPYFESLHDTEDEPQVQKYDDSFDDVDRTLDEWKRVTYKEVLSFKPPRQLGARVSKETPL
The assay can be described thus: Inhibition of human SAPK3 assessed as residual activity at 10 uM by KinaseProfiler assay. An outline of the steps:
(§1)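 Radioactive phosphorylation assays were run by an outsourced profiling service. Each of 31 human kinases was tested with inhibitor at 10 µM. Residual activity is expressed as a percentage of the mean activity in positive-control wells, which contained all reaction components except inhibitor plus DMSO as solvent control.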

The target of assay [2] is Mitogen-activated protein kinase 1 (Homo sapiens) (UniProt P28482). In words: Inhibition of human MAPK2 assessed as residual activity at 10 uM by KinaseProfiler assay. An outline of the steps:
as §1

Assay [3] concerns the target MAP kinase-activated protein kinase 3 (Homo sapiens) (UniProt Q16644). The assay can be described thus: Inhibition of human MAPKAP-K3 assessed as residual activity at 10 uM by KinaseProfiler assay. A digest of the protocol: as §1
Assay [4] is filed under the species Homo sapiens. The assay can be described thus: Inhibition of human CK1 assessed as residual activity at 10 uM by KinaseProfiler assay. An outline of the steps: as §1
For assay [5], the target named is Mitogen-activated protein kinase 8 (Homo sapiens) (UniProt P45983). The assay can be described thus: Inhibition of human JNK1alpha1 assessed as residual activity at 10 uM by KinaseProfiler assay. A digest of the protocol:
as §1

The target of assay [6] is Tyrosine-protein kinase Lck (Homo sapiens) (UniProt P06239). The assay can be described thus: Inhibition of human Lck assessed as residual activity at 10 uM by KinaseProfiler assay. A digest of the protocol:
as §1

For assay [7], the target named is Dual specificity tyrosine-phosphorylation-regulated kinase 2 (Homo sapiens) (UniProt Q92630). In words: Inhibition of human DYRK2 assessed as residual activity at 10 uM by KinaseProfiler assay.
The target in assay [8] is RAC-alpha serine/threonine-protein kinase (Homo sapiens) (UniProt P31749). In words: Inhibition of human PKBalpha assessed as residual activity at 10 uM by KinaseProfiler assay. A digest of the protocol: as §1
Sequence of RAC-alpha serine/threonine-protein kinase (Homo sapiens) (P31749 whole entry): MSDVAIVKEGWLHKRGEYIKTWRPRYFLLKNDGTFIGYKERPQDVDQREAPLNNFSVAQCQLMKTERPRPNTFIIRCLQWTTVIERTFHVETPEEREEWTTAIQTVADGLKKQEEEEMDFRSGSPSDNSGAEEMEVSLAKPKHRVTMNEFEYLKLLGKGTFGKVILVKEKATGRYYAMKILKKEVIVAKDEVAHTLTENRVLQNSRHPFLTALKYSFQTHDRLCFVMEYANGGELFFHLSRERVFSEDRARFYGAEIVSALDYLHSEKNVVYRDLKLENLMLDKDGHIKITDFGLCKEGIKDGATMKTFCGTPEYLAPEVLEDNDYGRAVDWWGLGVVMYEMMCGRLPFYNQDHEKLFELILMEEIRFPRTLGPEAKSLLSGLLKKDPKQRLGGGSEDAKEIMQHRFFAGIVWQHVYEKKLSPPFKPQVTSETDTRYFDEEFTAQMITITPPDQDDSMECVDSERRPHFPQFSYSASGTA
Assay [9] concerns MKN-74. In words: Cytotoxicity against human MKN74 cells assessed as cell viability at 10 uM after 24 hrs by MTT assay. It counts as functional, cell-based. A digest of the protocol: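 Lines from Korea Cell Line Bank, kept in RPMI1640 with serum and penicillin/streptomycin at 37 °C, 5% CO2. Seeded at 1 × 10⁴ cells/well and grown 24 h, then exposed to the inhibitor for 24 h. MTT added at 4 mg/mL final for 2 h, formazan taken up in DMSO, absorbance read at 570 nm. Run in quadruplicate.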
For orientation: Tetrazolium assays rely on reduction of a dye to a coloured formazan, in cell work by metabolically active cells.

For assay [10], the target named is Protein kinase C alpha type (Homo sapiens) (UniProt P17252). The assay can be described thus: Inhibition of human PKCalpha assessed as residual activity at 10 uM by KinaseProfiler assay. An outline of the steps: as §1
Assay [11] concerns the target 5'-AMP-activated protein kinase catalytic subunit alpha-1 (Homo sapiens) (UniProt Q13131). The assay can be described thus: Inhibition of human AMPKalpha1 assessed as residual activity at 10 uM by KinaseProfiler assay. A digest of the protocol: as §1
Assay [12] concerns the target Tyrosine-protein kinase CSK (Homo sapiens) (UniProt P41240). The assay can be described thus: Inhibition of human CSK assessed as residual activity at 10 uM by KinaseProfiler assay. A digest of the protocol:
as §1

For assay [13], the target named is MAP kinase-activated protein kinase 2 (Homo sapiens) (UniProt P49137). The assay can be described thus: Inhibition of human MAPKAP-K2 assessed as residual activity at 10 uM by KinaseProfiler assay. An outline of the steps:
as §1

The target of assay [14] is Mitogen-activated protein kinase 14 (Homo sapiens) (UniProt Q16539). The assay can be described thus: Inhibition of human SAPK2a assessed as residual activity at 10 uM by KinaseProfiler assay. An outline of the steps: as §1
Sequence of Mitogen-activated protein kinase 14 (Homo sapiens) (Q16539 whole entry): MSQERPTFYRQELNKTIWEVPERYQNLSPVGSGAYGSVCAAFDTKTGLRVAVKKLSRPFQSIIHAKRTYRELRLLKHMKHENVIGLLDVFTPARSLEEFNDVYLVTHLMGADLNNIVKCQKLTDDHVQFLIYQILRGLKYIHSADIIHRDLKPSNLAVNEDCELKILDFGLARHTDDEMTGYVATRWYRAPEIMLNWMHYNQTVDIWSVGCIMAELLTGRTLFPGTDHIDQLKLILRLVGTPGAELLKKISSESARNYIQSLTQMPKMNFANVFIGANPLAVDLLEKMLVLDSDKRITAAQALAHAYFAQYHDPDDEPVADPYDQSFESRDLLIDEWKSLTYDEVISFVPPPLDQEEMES
The species entered for assay [15] is Homo sapiens. The assay can be described thus: Inhibition of human PKA assessed as residual activity at 10 uM by KinaseProfiler assay. A digest of the protocol:
as §1

For assay [16], the target named is Mitogen-activated protein kinase 11 (Homo sapiens) (UniProt Q15759). The assay can be described thus: Inhibition of human SAPK2b assessed as residual activity at 10 uM by KinaseProfiler assay. An outline of the steps: as §1
In assay [17] the target is Tyrosine-protein kinase SYK (Homo sapiens) (UniProt P43405). The assay can be described thus: Inhibition of human Syk assessed as residual activity at 10 uM by KinaseProfiler assay. An outline of the steps:
as §1

Assay [18] deals with Rho-associated protein kinase 2 (Homo sapiens) (UniProt O75116). The assay can be described thus: Inhibition of human ROCK2 assessed as residual activity at 10 uM by KinaseProfiler assay. A digest of the protocol:
as §1

Assay [19] addresses T2, Mitogen-activated protein kinase 13 (Homo sapiens) (UniProt O15264).
T2 sequence (whole entry): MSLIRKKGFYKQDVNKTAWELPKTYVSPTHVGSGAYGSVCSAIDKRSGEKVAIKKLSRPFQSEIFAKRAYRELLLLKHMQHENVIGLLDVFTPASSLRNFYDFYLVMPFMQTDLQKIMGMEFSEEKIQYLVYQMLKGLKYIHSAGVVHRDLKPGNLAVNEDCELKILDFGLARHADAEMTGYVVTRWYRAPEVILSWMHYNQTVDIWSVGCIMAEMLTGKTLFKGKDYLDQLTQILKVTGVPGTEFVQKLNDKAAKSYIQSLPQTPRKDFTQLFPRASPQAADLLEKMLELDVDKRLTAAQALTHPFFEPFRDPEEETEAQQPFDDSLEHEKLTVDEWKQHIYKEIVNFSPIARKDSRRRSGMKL
The assay can be described thus: Inhibition of human SAPK4 assessed as residual activity at 10 uM by KinaseProfiler assay. An outline of the steps: as §1

Assay [20] deals with T3, Serine/threonine-protein kinase Chk1 (Homo sapiens) (UniProt O14757).
T3 sequence (whole entry): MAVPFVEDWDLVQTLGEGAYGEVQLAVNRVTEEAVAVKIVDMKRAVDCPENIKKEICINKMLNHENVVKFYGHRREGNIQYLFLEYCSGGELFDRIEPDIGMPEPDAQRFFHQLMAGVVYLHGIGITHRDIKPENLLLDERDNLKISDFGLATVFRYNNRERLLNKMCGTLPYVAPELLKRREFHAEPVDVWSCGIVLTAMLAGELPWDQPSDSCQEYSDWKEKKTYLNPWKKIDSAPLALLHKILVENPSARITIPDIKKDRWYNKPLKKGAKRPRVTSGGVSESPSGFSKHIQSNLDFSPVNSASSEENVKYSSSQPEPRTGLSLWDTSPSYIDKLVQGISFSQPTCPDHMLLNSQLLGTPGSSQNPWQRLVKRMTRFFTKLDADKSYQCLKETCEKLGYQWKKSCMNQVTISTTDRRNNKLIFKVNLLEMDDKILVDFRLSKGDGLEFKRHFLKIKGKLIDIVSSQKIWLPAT
In words: Inhibition of human CHK1 assessed as residual activity at 10 uM by KinaseProfiler assay. An outline of the steps: as §1

Assay [21] concerns the target Tyrosine-protein kinase Lyn (Homo sapiens) (UniProt P07948). In words: Inhibition of human Lyn assessed as residual activity at 10 uM by KinaseProfiler assay. An outline of the steps:
as §1

Sequence of Tyrosine-protein kinase Lck (Homo sapiens) (P06239 2-509 limits assumed): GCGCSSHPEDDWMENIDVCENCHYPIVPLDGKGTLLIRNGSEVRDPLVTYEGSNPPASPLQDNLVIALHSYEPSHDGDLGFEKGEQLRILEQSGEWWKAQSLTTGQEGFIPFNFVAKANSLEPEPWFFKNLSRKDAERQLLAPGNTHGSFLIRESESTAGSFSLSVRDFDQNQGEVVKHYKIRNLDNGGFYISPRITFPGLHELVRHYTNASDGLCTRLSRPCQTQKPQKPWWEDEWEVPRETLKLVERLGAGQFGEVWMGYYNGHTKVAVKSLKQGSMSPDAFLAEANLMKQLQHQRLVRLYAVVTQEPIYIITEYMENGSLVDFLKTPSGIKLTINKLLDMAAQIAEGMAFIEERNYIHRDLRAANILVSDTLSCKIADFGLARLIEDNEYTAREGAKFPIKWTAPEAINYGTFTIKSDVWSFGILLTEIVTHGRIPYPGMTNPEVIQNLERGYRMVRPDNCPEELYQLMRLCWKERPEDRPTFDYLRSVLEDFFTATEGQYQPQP
Sequence of 5'-AMP-activated protein kinase catalytic subunit alpha-1 (Homo sapiens) (Q13131 whole entry, looked up): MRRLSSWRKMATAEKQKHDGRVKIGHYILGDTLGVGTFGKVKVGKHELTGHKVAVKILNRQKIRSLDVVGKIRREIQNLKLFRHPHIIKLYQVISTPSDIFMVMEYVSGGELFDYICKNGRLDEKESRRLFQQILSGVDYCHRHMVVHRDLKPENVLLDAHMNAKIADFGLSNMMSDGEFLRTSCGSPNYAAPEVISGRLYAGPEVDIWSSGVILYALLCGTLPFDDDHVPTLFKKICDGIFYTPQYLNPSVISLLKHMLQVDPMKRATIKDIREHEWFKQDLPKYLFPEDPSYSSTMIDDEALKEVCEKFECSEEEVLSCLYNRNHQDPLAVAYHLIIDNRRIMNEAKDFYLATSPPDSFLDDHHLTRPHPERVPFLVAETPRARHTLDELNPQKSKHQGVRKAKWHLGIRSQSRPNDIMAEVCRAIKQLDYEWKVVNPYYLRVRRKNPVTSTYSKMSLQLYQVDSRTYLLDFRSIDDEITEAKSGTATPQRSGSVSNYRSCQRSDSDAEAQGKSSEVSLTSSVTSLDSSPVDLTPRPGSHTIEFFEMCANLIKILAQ
Sequence of MAP kinase-activated protein kinase 2 (Homo sapiens) (P49137 whole entry, looked up): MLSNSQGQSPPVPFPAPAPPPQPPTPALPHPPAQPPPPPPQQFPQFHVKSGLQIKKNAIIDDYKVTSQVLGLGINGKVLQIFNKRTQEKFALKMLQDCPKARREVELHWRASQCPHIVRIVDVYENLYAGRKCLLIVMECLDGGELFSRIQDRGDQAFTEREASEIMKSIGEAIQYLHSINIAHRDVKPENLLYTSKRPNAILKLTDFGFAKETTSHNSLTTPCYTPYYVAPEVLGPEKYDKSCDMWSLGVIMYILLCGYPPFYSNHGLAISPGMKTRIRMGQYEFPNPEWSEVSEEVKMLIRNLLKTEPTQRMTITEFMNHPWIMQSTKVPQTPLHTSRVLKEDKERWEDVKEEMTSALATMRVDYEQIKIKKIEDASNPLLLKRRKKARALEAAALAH
Sequence of Rho-associated protein kinase 2 (Homo sapiens) (O75116 whole entry, looked up): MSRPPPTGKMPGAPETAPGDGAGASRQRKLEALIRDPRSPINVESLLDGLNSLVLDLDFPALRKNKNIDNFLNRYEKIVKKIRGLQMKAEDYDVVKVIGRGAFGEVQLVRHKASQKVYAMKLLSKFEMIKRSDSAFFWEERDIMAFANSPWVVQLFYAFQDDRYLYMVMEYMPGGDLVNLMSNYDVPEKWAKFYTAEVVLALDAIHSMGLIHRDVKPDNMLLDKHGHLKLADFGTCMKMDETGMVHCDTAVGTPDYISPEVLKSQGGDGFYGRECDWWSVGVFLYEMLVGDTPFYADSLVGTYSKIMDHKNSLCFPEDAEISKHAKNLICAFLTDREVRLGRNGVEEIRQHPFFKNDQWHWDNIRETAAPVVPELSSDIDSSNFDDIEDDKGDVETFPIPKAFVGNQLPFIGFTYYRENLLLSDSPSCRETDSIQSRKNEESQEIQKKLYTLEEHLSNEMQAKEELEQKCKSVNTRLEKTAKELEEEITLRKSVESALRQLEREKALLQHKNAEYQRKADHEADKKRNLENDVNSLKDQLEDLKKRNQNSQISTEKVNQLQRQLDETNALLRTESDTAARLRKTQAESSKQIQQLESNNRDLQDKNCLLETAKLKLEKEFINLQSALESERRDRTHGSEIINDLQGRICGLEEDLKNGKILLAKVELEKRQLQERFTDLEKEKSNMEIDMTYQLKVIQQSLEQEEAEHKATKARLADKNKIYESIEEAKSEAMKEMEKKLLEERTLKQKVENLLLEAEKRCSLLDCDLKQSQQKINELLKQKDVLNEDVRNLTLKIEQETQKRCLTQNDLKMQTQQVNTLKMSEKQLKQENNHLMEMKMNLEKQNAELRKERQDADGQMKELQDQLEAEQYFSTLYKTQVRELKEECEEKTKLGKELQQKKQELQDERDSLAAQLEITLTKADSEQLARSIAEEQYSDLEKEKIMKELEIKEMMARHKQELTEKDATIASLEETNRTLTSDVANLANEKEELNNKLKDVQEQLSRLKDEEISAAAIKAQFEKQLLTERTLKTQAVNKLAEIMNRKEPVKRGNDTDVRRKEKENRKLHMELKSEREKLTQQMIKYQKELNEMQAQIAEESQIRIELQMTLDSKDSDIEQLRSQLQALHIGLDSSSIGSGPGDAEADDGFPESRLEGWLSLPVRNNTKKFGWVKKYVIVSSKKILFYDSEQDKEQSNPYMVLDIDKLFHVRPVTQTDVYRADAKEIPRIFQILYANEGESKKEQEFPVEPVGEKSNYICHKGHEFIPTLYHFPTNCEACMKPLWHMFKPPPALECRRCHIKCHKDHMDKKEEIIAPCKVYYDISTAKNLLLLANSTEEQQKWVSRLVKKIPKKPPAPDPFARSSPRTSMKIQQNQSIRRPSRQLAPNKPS
Sequence of Mitogen-activated protein kinase 8 (Homo sapiens) (P45983 whole entry): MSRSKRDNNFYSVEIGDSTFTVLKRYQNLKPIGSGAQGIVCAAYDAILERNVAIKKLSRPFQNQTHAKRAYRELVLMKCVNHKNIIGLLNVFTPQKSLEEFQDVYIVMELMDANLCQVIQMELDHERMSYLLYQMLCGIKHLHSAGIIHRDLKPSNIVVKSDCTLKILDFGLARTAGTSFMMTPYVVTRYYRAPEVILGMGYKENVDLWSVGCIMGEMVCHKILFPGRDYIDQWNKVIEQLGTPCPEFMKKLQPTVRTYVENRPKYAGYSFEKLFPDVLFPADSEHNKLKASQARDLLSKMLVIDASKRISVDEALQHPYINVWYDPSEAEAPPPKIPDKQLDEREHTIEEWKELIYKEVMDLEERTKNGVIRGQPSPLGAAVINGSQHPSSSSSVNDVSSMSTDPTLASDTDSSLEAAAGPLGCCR

With `CCOC(=O)C1=C(C)N=c2s/c(=C\c3ccc(O)c(O)c3)c(=O)n2C1c1ccc(Cl)cc1` (configuration not stated), the Activity in assay [1] amounted to 69%; in assay [2], 85%; in assay [3], 117%; in assay [4] it was 50%; in assay [5], 101%; in assay [6] it was 57%. Also, the Activity in [7] stood at 14%; in assay [8], 90%; in [10] it was 91%; in assay [11] it was 82%; in assay [12], 82%; in [13] it was 98%. Further, the Activity in assay [14] worked out at 72%; in assay [15], 130%; in assay [16], 114%; in [17], 77%; in assay [18], 89%; in assay [19] it was 79%. Moreover, the Activity was determined as 117% in assay [20] and 20% in assay [21]. The result in assay [9] was Active.

As to `CCOC(=O)C1=C(C)N=c2s/c(=C\c3cc(O)c(O)c(O)c3)c(=O)n2C1c1ccc(Cl)cc1` (configuration not stated), the Activity in [1] is 63%; in [2], 87%; in [3], 122%; in assay [4], 77%; in assay [5] it was 92%; in assay [6], 61%. The Activity came out at 118% in assay [7]; 50% in assay [8]; 91% in assay [10]; 64% in assay [11]; 54% in assay [12]; 86% in [13]. Besides, the Activity in assay [14] was 59%; in [15], 92%; in assay [16] it was 101%; in assay [17] it was 28%; in assay [18], 108%; in assay [19] it was 76%. In addition, the Activity in [20] is 127%; in [21] it was 5%.

Turning to `Brc1c(Br)c(Br)c2[nH]nnc2c1Br`, the Activity in [1] was determined as 29%; in assay [2], 104%; in assay [3], 95%; in [4] it was 51%; in [5] it was 51%; in [6], 78%. Besides, the Activity in assay [7] amounted to 2%; in assay [8], 61%; in assay [10], 106%; in [11] it was 75%; in [12], 116%; in [13], 78%. In addition, the Activity in assay [14] is 99%; in assay [15], 109%; in [16], 112%; in [17], 87%; in assay [18] it was 73%; in assay [19], 106%. Besides, the Activity was found to be 149% in [20] and 113% in [21]. The result in [9] was Active.
